tested on: IMR-90; assay: Antiproliferative activity against human IMR90 cells after 72 hrs by MTT assay; type: cell-based; details: IMR-90, 72 h

Compared with `COc1cccc2c1C(=O)c1c(O)c3c(c(O)c1C2=O)C[C@@](O)(C(=O)CO)C[C@@H]3O[C@H]1C[C@H](N)[C@H](O)[C@H](C)O1` [DOXORUBICIN], `Cc1ccccc1C1CCN(C2=CC(=O)c3cccc(O)c3C2=O)CC1` is higher in IC50: 1 µM for the first, over 50 µM for the second.

Going from `O=C1C=C(N2CCN(c3ccccc3Cl)CC2)C(=O)c2ccccc21` to `O=C1C=C(N2CCN(c3ccccc3Cl)CC2)C(=O)c2c(O)cccc21`, the IC50 falls from over 50 µM to 16.9 µM. The second is the more potent here.

tested on: DU-145; assay: Induction of apoptosis in human DU145 cells at 5 uM assessed as dead cell level after 72 hrs by AnnexinV conjugated 7- AAD staining by flow cytometry; type: functional; details: not given
Outline: (§1)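 Du145 human prostate carcinoma cells exposed to compound for 72 h, then stained with Annexin V and 7-AAD and analysed by flow cytometry. Annexin V detects phosphatidylserine externalised to the outer membrane leaflet, and 7-AAD enters only membrane-compromised cells. Dead cells were those positive for both stains. Untreated cells served as control.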

Going from `Cc1ccccc1C1CCN(C2=CC(=O)c3cccc(O)c3C2=O)CC1` to `O=C1C=C(N2CCN(c3ccccc3Cl)CC2)C(=O)c2ccccc21`, the Activity rises from 3.9% to 3.99%.

tested on: DU-145; assay: Induction of apoptosis in human DU145 cells at 10 uM assessed as late apoptosis/ necrotic cells level after 72 hrs by AnnexinV conjugated 7- AAD staining by flow cytometry; type: functional; details: not given
Outline: (§2)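 Du145 cells were treated for 72 h and stained with Annexin V conjugate plus 7-AAD. Flow cytometry read PS externalization and membrane integrity, scoring cells as live (double negative), early apoptotic, or late apoptotic/necrotic (double positive). Untreated cells served as the control.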

Compared with `Cc1ccccc1C1CCN(C2=CC(=O)c3cccc(O)c3C2=O)CC1`, `O=C1C=C(N2CCN(c3ccccc3Cl)CC2)C(=O)c2ccccc21` is lower in Activity: 84.32% for the first, 9.71% for the second.

tested on: DU-145; assay: Induction of apoptosis in human DU145 cells at 10 uM assessed as early apoptosis level after 72 hrs by AnnexinV conjugated 7- AAD staining by flow cytometry; type: functional; details: not given; outline: as §2

First: Cc1ccccc1C1CCN(C2=CC(=O)c3cccc(O)c3C2=O)CC1
Second: O=C1C=C(N2CCN(c3ccccc3Cl)CC2)C(=O)c2ccccc21
The Activity of the first is higher: 14.31% for the first, 1.89% for the second.

tested on: DU-145; assay: Growth inhibition of human DU145 cells after 72 hrs by MTT assay; type: functional, cell-based; details: DU-145, 72 h
Outline: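 Du145 human prostate carcinoma cells were screened by MTT cell-growth inhibition assay. IC50 values are means of three experiments.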

`Cc1ccccc1C1CCN(C2=CC(=O)c3cccc(O)c3C2=O)CC1` and `O=C1C=C(N2CCN(c3ccccc3Cl)CC2)C(=O)c2c(O)cccc21` are within 1.5-fold of each other in IC50: 2.5 µM for the first, 2.3 µM for the second.

Work on `O=C1C=C(N2CCN(c3ccccc3Cl)CC2)C(=O)c2ccccc21` yielded an IC50 of 2.9 µM.

tested on: HT-29; assay: Antiproliferative activity against human HT-29 cells after 72 hrs by MTT assay; type: functional, cell-based; details: HT-29, 72 h

First: COc1cccc2c1C(=O)c1c(O)c3c(c(O)c1C2=O)C[C@@](O)(C(=O)CO)C[C@@H]3O[C@H]1C[C@H](N)[C@H](O)[C@H](C)O1 [DOXORUBICIN]
Second: Cc1ccccc1C1CCN(C2=CC(=O)c3cccc(O)c3C2=O)CC1
The IC50 of the first is 5.2-fold lower: 1.3 µM for the first, 6.7 µM for the second.

First: O=C1C=C(N2CCN(c3ccccc3Cl)CC2)C(=O)c2ccccc21
Second: O=C1C=C(N2CCN(c3ccccc3Cl)CC2)C(=O)c2c(O)cccc21
The IC50 of the first is 14-fold higher: 18.9 µM for the first, 1.4 µM for the second. The second is the more potent here.

tested on: MOLT-4; assay: Antiproliferative activity against human MOLT4 cells after 72 hrs by MTT assay; type: functional, cell-based; details: MOLT-4, 72 h

First: COc1cccc2c1C(=O)c1c(O)c3c(c(O)c1C2=O)C[C@@](O)(C(=O)CO)C[C@@H]3O[C@H]1C[C@H](N)[C@H](O)[C@H](C)O1 [DOXORUBICIN]
Second: Cc1ccccc1C1CCN(C2=CC(=O)c3cccc(O)c3C2=O)CC1
The IC50 of the first is lower: 0.002 µM for the first, over 50 µM for the second.

Compared with `O=C1C=C(N2CCN(c3ccccc3Cl)CC2)C(=O)c2ccccc21`, `O=C1C=C(N2CCN(c3ccccc3Cl)CC2)C(=O)c2c(O)cccc21` is lower in IC50: over 50 µM for the first, 27.6 µM for the second.

tested on: DU-145; assay: Induction of apoptosis in human DU145 cells at 5 uM assessed as live cell level after 72 hrs by AnnexinV conjugated 7- AAD staining by flow cytometry; type: functional; details: not given; outline: as §2

Going from `Cc1ccccc1C1CCN(C2=CC(=O)c3cccc(O)c3C2=O)CC1` to `O=C1C=C(N2CCN(c3ccccc3Cl)CC2)C(=O)c2ccccc21`, the Activity rises from 51.4% to 91.36%.

tested on: DU-145; assay: Induction of apoptosis in human DU145 cells at 5 uM assessed as late apoptosis/ necrotic cells level after 72 hrs by AnnexinV conjugated 7- AAD staining by flow cytometry; type: functional; details: not given; outline: as §2

First: Cc1ccccc1C1CCN(C2=CC(=O)c3cccc(O)c3C2=O)CC1
Second: O=C1C=C(N2CCN(c3ccccc3Cl)CC2)C(=O)c2ccccc21
The Activity of the first is higher: 34.39% for the first, 3.65% for the second.

tested on: DU-145; assay: Induction of apoptosis in human DU145 cells at 5 uM assessed as early apoptosis level after 72 hrs by AnnexinV conjugated 7- AAD staining by flow cytometry; type: functional; details: not given; outline: as §2

Compared with `Cc1ccccc1C1CCN(C2=CC(=O)c3cccc(O)c3C2=O)CC1`, `O=C1C=C(N2CCN(c3ccccc3Cl)CC2)C(=O)c2ccccc21` is lower in Activity: 10.31% for the first, 1.01% for the second.

tested on: not listed separately; assay: Antiproliferative activity against human L78 cells after 72 hrs by MTT assay; type: functional, cell-based; details: L78, 72 h

Compared with `COc1cccc2c1C(=O)c1c(O)c3c(c(O)c1C2=O)C[C@@](O)(C(=O)CO)C[C@@H]3O[C@H]1C[C@H](N)[C@H](O)[C@H](C)O1` [DOXORUBICIN], `Cc1ccccc1C1CCN(C2=CC(=O)c3cccc(O)c3C2=O)CC1` is 1.8-fold higher in IC50: 2.4 µM for the first, 4.4 µM for the second. The first is the more potent here.

Compared with `O=C1C=C(N2CCN(c3ccccc3Cl)CC2)C(=O)c2ccccc21`, `O=C1C=C(N2CCN(c3ccccc3Cl)CC2)C(=O)c2c(O)cccc21` is 5.5-fold lower in IC50: 28.8 µM for the first, 5.2 µM for the second.

tested on: U-251; assay: Antiproliferative activity against human U251 cells after 72 hrs by MTT assay; type: functional, cell-based; details: U-251, 72 h

Compared with `COc1cccc2c1C(=O)c1c(O)c3c(c(O)c1C2=O)C[C@@](O)(C(=O)CO)C[C@@H]3O[C@H]1C[C@H](N)[C@H](O)[C@H](C)O1` [DOXORUBICIN], `Cc1ccccc1C1CCN(C2=CC(=O)c3cccc(O)c3C2=O)CC1` is 51-fold higher in IC50: 0.6 µM for the first, 30.4 µM for the second. The first is the more potent here.

First: O=C1C=C(N2CCN(c3ccccc3Cl)CC2)C(=O)c2ccccc21
Second: O=C1C=C(N2CCN(c3ccccc3Cl)CC2)C(=O)c2c(O)cccc21
The IC50 of the first is 3.9-fold higher: 30.8 µM for the first, 8 µM for the second. The second is the more potent here.

tested on: A549; assay: Antiproliferative activity against human A549 cells after 72 hrs by MTT assay; type: functional, cell-based; details: A549, 72 h

`Cc1ccccc1C1CCN(C2=CC(=O)c3cccc(O)c3C2=O)CC1` and `O=C1C=C(N2CCN(c3ccccc3Cl)CC2)C(=O)c2c(O)cccc21` are within 1.5-fold of each other in IC50: 5.2 µM for the first, 4.5 µM for the second.

In the case of `O=C1C=C(N2CCN(c3ccccc3Cl)CC2)C(=O)c2ccccc21`, the IC50 is reported as 10.3 µM.

tested on: MCF7; assay: Antiproliferative activity against human MCF7 cells after 72 hrs by MTT assay; type: functional, cell-based; details: MCF7, 72 h

Compared with `Cc1ccccc1C1CCN(C2=CC(=O)c3cccc(O)c3C2=O)CC1`, `O=C1C=C(N2CCN(c3ccccc3Cl)CC2)C(=O)c2c(O)cccc21` is 2.7-fold higher in IC50: 8.9 µM for the first, 23.8 µM for the second. The first is the more potent here.

With `O=C1C=C(N2CCN(c3ccccc3Cl)CC2)C(=O)c2ccccc21` the IC50 was 10.3 µM.

tested on: SGC-7901; assay: Antiproliferative activity against human SGC7901 cells after 72 hrs by MTT assay; type: functional, cell-based; details: SGC-7901, 72 h

First: COc1cccc2c1C(=O)c1c(O)c3c(c(O)c1C2=O)C[C@@](O)(C(=O)CO)C[C@@H]3O[C@H]1C[C@H](N)[C@H](O)[C@H](C)O1 [DOXORUBICIN]
Second: Cc1ccccc1C1CCN(C2=CC(=O)c3cccc(O)c3C2=O)CC1
The IC50 of the first is 4.3-fold lower: 0.9 µM for the first, 3.9 µM for the second. The first is the more potent here.

First: O=C1C=C(N2CCN(c3ccccc3Cl)CC2)C(=O)c2ccccc21
Second: O=C1C=C(N2CCN(c3ccccc3Cl)CC2)C(=O)c2c(O)cccc21
The IC50 of the first is 5.1-fold higher: 41.8 µM for the first, 8.2 µM for the second. The second is the more potent here.

tested on: OS-RC-2; assay: Antiproliferative activity against human OS-RC2 cells after 72 hrs by MTT assay; type: functional, cell-based; details: OS-RC-2, 72 h

Compared with `COc1cccc2c1C(=O)c1c(O)c3c(c(O)c1C2=O)C[C@@](O)(C(=O)CO)C[C@@H]3O[C@H]1C[C@H](N)[C@H](O)[C@H](C)O1` [DOXORUBICIN], `Cc1ccccc1C1CCN(C2=CC(=O)c3cccc(O)c3C2=O)CC1` is 1.7-fold lower in IC50: 5.4 µM for the first, 3.2 µM for the second. The second is the more potent here.

Compared with `O=C1C=C(N2CCN(c3ccccc3Cl)CC2)C(=O)c2ccccc21`, `O=C1C=C(N2CCN(c3ccccc3Cl)CC2)C(=O)c2c(O)cccc21` is 3.6-fold lower in IC50: 8.9 µM for the first, 2.5 µM for the second. The second is the more potent here.

tested on: KB; assay: Antiproliferative activity against human KB cells after 72 hrs by MTT assay; type: functional, cell-based; details: not given

`Cc1ccccc1C1CCN(C2=CC(=O)c3cccc(O)c3C2=O)CC1` and `O=C1C=C(N2CCN(c3ccccc3Cl)CC2)C(=O)c2c(O)cccc21` are the same in IC50: 4.4 µM for the first, 4.4 µM for the second.

In the case of `O=C1C=C(N2CCN(c3ccccc3Cl)CC2)C(=O)c2ccccc21`, the IC50 is reported as 3.7 µM.

tested on: DU-145; assay: Induction of apoptosis in human DU145 cells at 10 uM assessed as dead cell level after 72 hrs by AnnexinV conjugated 7- AAD staining by flow cytometry; type: functional; details: not given; outline: as §1

Compared with `Cc1ccccc1C1CCN(C2=CC(=O)c3cccc(O)c3C2=O)CC1`, `O=C1C=C(N2CCN(c3ccccc3Cl)CC2)C(=O)c2ccccc21` is higher in Activity: 0.42% for the first, 3.1% for the second.

tested on: HepG2; assay: Antiproliferative activity against human HepG2 cells after 72 hrs by MTT assay; type: functional, cell-based; details: HepG2, 72 h

First: Cc1ccccc1C1CCN(C2=CC(=O)c3cccc(O)c3C2=O)CC1
Second: O=C1C=C(N2CCN(c3ccccc3Cl)CC2)C(=O)c2c(O)cccc21
The IC50 of the first is 2.2-fold higher: 16.6 µM for the first, 7.7 µM for the second.

With `O=C1C=C(N2CCN(c3ccccc3Cl)CC2)C(=O)c2ccccc21` the IC50 was 11.1 µM.

tested on: HeLa; assay: Antiproliferative activity against human HeLa cells after 72 hrs by MTT assay; type: functional, cell-based; details: not given

`Cc1ccccc1C1CCN(C2=CC(=O)c3cccc(O)c3C2=O)CC1` and `O=C1C=C(N2CCN(c3ccccc3Cl)CC2)C(=O)c2c(O)cccc21` are within 1.5-fold of each other in IC50: 9.7 µM for the first, 7.2 µM for the second.

`O=C1C=C(N2CCN(c3ccccc3Cl)CC2)C(=O)c2ccccc21` gave an IC50 of 11.3 µM.

tested on: HT-1080; assay: Antiproliferative activity against human HT1080 cells after 72 hrs by MTT assay; type: functional, cell-based; details: HT-1080, 72 h

Going from `COc1cccc2c1C(=O)c1c(O)c3c(c(O)c1C2=O)C[C@@](O)(C(=O)CO)C[C@@H]3O[C@H]1C[C@H](N)[C@H](O)[C@H](C)O1` [DOXORUBICIN] to `Cc1ccccc1C1CCN(C2=CC(=O)c3cccc(O)c3C2=O)CC1`, the IC50 rises from 0.1 µM to over 50 µM. The first is the more potent here.

Going from `O=C1C=C(N2CCN(c3ccccc3Cl)CC2)C(=O)c2ccccc21` to `O=C1C=C(N2CCN(c3ccccc3Cl)CC2)C(=O)c2c(O)cccc21`, the IC50 falls from 15.4 µM to 5.8 µM (2.7-fold).

tested on: DU-145; assay: Induction of apoptosis in human DU145 cells at 10 uM assessed as live cell level after 72 hrs by AnnexinV conjugated 7- AAD staining by flow cytometry; type: functional; details: not given; outline: as §2

Compared with `Cc1ccccc1C1CCN(C2=CC(=O)c3cccc(O)c3C2=O)CC1`, `O=C1C=C(N2CCN(c3ccccc3Cl)CC2)C(=O)c2ccccc21` is higher in Activity: 0.96% for the first, 85.3% for the second.
